Assays:
[1] = test system: p-Akt T308 in glioblastoma-astrocytoma U-87 MG cells; experiment: p-Akt T308 Western blot in U-87 MG cells; format: cell-based; details: U-87 MG cells (no PSA) incubated with 11, 3 h, control PBS
In short: (§1)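 Cells were seeded at 4×105 per 6 cm dish, grown 48 h to about 80% confluence, then exposed to test compound for 3 h with PBS as control. C4-2LucBAD cells were in RPMI 1640, serum-free for 18 h beforehand. LNCaP cells were in T-Medium with 2.5% FBS. U-87 MG cells were in DMEM, serum-free. HEPES pH 7.4 lysates with protease and phosphatase inhibitors were blotted for p-Akt T308, Akt and β-actin.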

[2] = test system: p-Akt T308 in prostate cancer LNCaP cells; experiment: p-Akt T308 Western blot in LNCaP cells; format: cell-based; details: LNCaP cells incubated with 11, 3 h, dose-response, control PBS
In short: as §1

[3] = test system: p-Akt T308 (PI3K/Akt pathway) in prostate cancer C4-2 cells; experiment: p-Akt T308 Western blot in C4-2 cells; format: cell-based
In short: (§2)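 BT-549 cells (RPMI 1640, 10% FBS, 0.023 U/mL insulin) and C4-2 cells (RPMI 1640, 10% FBS) were seeded at 4×105 per 6 cm dish, grown 48 h to about 80% confluence, then moved to serum-free medium. Dosing was a 30 min concentration series with DMSO control, or a 3 h series or 30 min–6 h time course with PBS control. Lysates went to 12% SDS-PAGE and were probed for p-Akt T308, Akt and β-actin, with infrared detection and densitometry.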

[4] = test system: C4-2LucBAD cells; experiment: Caspase 3 assay in C4-2LucBAD cells; format: cell-based
[5] = test system: p-Akt T308 in breast cancer BT-549 cells; experiment: C4-2 conditioned medium assay; format: cell-based; details: 11 incubated in media conditioned by BT-549 cells
In short: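 Test compound held 6 h at 37 °C (5% CO2, humidified) in serum-free medium on producer cells; this line's arm used BT-549-conditioned medium. Medium then transferred to BT-549 cells for 3 h. Cells seeded 4×10^5 per 6 cm dish, grown 48 h to ~80% confluence; BT-549 medium carried 0.023 U/mL insulin. Phospho-Akt T308 read by Western blot of clarified lysates; n=3.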

[6] = test system: purified active human PSA; p-Akt T308 in BT-549 cells; experiment: Cleavage of compound 11 with purified PSA, then p-Akt T308 in BT-549 cells; format: cell-based; details: 11 without PSA, added to BT-549 cells for 30 min
In short: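 Test compound was pre-incubated 6 h at 37 °C in 50 mM Tris-HCl, 0.1 M NaCl, pH 7.8 with increasing concentrations of enzymatically active PSA purified from human semen. It was then applied for 30 min to serum-starved BT-549 cells, maintained in RPMI 1640 with 10% FBS and 0.023 U/mL insulin. p-Akt T308 was read by Western blot against a PBS control, in three independent experiments.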

[7] = test system: p-Akt T308 in C4-2LucBAD cells; experiment: p-Akt T308 Western blot in C4-2LucBAD cells; format: cell-based; details: 3 h, dose-response, control PBS
In short: as §1

[8] = test system: p-Akt T308 (PI3K/Akt pathway) in breast cancer BT-549 cells; experiment: p-Akt T308 Western blot in BT-549 cells; format: cell-based
In short: as §2

[9] = Water solubility; details: qualitative statement
[10] = test system: C4-2LucBAD cells; details: C42LucBAD cells that ectopically express BAD; cited from earlier work

Mu-LEHSSKLQL-8-(4-(Hydroxymethyl)phenyl)-2-morpholino-4H-chromen-4-one [Compound 11]
p-Akt T308 levels [1]: No significant reduction
p-Akt T308 levels [2]: dose-dependent reduction
p-Akt T308 levels ([3]; C4-2 cells incubated with 11, 3 h, dose-response, control PBS): dose-dependent reduction
p-Akt T308 levels, time course ([3]; C4-2 cells treated with 11 from 30 min to 6 h, vs control, Western blot, three independent experiments): time-dependent reduction
Caspase 3 activity compared with active inhibitor ([4]; 6 h): Somewhat lower levels
Caspase 3 activity (apoptosis) ([4]; 6 h after administration, fluorogenic substrate Ac-DEVD-7-amido-4-trifluoromethylcoumarin, n=2, vs DMSO control): increased
p-Akt T308 levels in BT-549 cells after 11 incubated in BT-549 conditioned media [5]: had no effects
p-Akt T308 levels in BT-549 cells, 11 without enzymatically active PSA [6]: had no effect
p-Akt T308 levels [7]: dose-dependent reduction
p-Akt T308 levels ([8]; BT-549 cells (no PSA) incubated with 11, 3 h, control PBS): No significant reduction
p-Akt T308 levels, time course ([8]; BT-549 cells treated with 11 from 30 min to 6 h, Western blot, three independent experiments): no significant differences

CC(C)CC(N)C(=O)OCc1ccc(-c2cccc3c(=O)cc(N4CCOCC4)oc23)cc1 (stereo not shown) [Compound 10, 4-(2-morpholino-4-oxo-4H-chromen-8-yl) benzyl-2-amino-4-methylpentanoate]
PI3 kinase inhibitory potency relative to LY294002 ([3]; C4-2 and BT-549 cells, p-Akt T308 read-out, 30 min): comparable to LY294002
concentration that completely inhibited Akt phosphorylation ([3]; C4-2 cells, 30 min, dose-response analysis): 30 µM
concentration that completely inhibited Akt phosphorylation ([8]; BT-549 cells, 30 min, dose-response analysis): 30 µM

O=c1cc(N2CCOCC2)oc2c(-c3ccccc3)cccc12 [LY294002]
water solubility [9]: poor water solubility
induction of apoptosis [10]: induces apoptosis
